Common to all, as to format: functional, tissue-based
For test [1], the target named is T1, Progesterone receptor (Rattus norvegicus) (UniProt Q63449).
T1 sequence (whole entry): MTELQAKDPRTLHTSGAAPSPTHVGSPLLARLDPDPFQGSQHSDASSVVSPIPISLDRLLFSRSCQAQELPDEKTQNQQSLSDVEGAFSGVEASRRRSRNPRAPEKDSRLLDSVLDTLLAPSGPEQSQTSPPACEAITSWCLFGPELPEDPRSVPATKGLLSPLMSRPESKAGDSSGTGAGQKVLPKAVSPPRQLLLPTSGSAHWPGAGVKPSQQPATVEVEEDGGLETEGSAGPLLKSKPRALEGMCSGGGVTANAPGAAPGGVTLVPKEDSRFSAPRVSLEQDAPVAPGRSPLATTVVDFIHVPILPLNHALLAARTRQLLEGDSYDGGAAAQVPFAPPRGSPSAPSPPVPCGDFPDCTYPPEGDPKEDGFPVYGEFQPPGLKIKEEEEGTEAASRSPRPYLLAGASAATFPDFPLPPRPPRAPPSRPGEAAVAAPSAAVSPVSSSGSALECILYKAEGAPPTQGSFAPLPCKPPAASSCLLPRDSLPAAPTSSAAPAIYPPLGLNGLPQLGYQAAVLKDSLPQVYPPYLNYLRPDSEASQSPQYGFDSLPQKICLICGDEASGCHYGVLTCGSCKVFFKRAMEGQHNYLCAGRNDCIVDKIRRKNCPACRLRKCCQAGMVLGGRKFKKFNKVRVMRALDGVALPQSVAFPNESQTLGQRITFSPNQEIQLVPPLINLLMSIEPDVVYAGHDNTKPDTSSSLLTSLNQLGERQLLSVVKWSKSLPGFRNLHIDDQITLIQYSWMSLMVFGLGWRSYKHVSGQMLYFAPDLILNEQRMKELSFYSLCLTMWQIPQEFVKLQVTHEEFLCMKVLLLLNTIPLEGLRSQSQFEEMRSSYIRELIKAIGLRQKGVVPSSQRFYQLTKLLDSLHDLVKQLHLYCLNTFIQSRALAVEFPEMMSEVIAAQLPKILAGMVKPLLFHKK
Description: Tissue distribution in bone 1 hr after [18F]4 injection into estrogen-primed immature rats at normal dose. Particulars: Bone element. The method, boiled down: (§1)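 Female Sprague-Dawley rats, 23 days old, primed with estradiol 5 μg s.c. in 20% ethanol/sunflower oil on two days and used 24 h later. Under ether, they received 51 μCi tracer (30 Ci/mmol) iv via the tail vein in 0.1 mL 10% ethanol/saline. Killed by decapitation at 1 h; tissues weighed and gamma-counted. Results as %ID/g or tissue ratios, mean ± SD, n = 5.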

For test [2], the target named is T1, Progesterone receptor (Rattus norvegicus). The experiment in a line: Tissue distribution in lung 1 hr after [18F]4 injection into estrogen-primed immature rats co-injected with uterine uptake blocker (ORG 2058). Summed up: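 Blocking group: estrogen-primed immature female Sprague-Dawley rats (estradiol 5 μg s.c. ×2 days, used 24 h later). ORG 2058 18 μg was co-injected with the tracer dose iv via tail vein, 0.2 mL injection volume in 10% ethanol/saline. Killed 1 h later; tissues weighed and gamma-counted. Results as %ID/g or ratios, mean ± SD, n = 5.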

Test [3] shares this target. Description: Tissue distribution in blood 3 hr after [18F]-4 injection into estrogen-primed immature rats. Summed up: (§2)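 Immature female Sprague-Dawley rats, estradiol-primed (5 μg s.c. in 20% ethanol/sunflower oil, two successive days, used 24 h later). Tracer (30 Ci/mmol) in 10% ethanol/saline was injected iv into the tail vein under ether anesthesia. Animals were decapitated 3 h postinjection; organs weighed and gamma-counted. %ID/g, mean ± SD, n = 5.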

Test [4] shares this target. The experiment in a line: Tissue distribution in brain 1 hr after [18F]-4 injection into estrogen-primed immature rats at low dose. The method, boiled down:
(§3)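 Estrogen-primed immature female Sprague-Dawley rats (estradiol 5 μg s.c. daily ×2, used 24 h later) were given a reduced tracer dose of 30 μCi in 0.04 mL 10% ethanol/saline, tail vein iv, under ether. Decapitated at 1 h; organs weighed and gamma-counted. Results as %ID/g or uterus/tissue ratio, mean ± SD, n = 5.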

For test [5] the target is unchanged. Description: Tissue distribution in uterus/blood 1 hr after [18F]4 injection into estrogen-primed immature rats at normal dose. Summed up:
as §1

The target is the same in test [6]. Description: Tissue distribution in lung 1 hr after [18F]4 injection into estrogen-primed immature rats at normal dose. Summed up:
as §1

For test [7] the target is unchanged. The experiment in a line: Tissue distribution in fat 3 hr after [18F]4 injection into estrogen-primed immature rats. To be noted: Adipose tissue. Summed up:
as §2

Test [8] shares this target. The experiment in a line: Tissue distribution in fat 1 hr after [18F]4 injection into estrogen-primed immature rats at low dose. To be noted: Adipose tissue. Summed up: as §3
For test [9] the target is unchanged. Description: Tissue distribution in ovaries 1 hr after [18F]4 injection into estrogen-primed immature rats at low dose. Particulars: Female gonad. Summed up: as §3
For test [10] the target is unchanged. Description: Tissue distribution in brain 1 hr after [18F]4 injection into estrogen-primed immature rats at normal dose. Summed up:
as §1

Test [11] shares this target. Description: Tissue distribution in bone 1 hr after [18F]4 injection into estrogen-primed immature rats at low dose. To be noted: Bone element. Summed up:
as §3

The target is the same in test [12]. The experiment in a line: Tissue distribution in uterus/muscle 3 hr after [18F]4 injection into estrogen-primed immature rats. Summed up: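 Immature female Sprague-Dawley rats (23 days old) were primed with 5 μg estradiol in 20% ethanol/sunflower oil s.c. on two successive days and used 24 h after the last injection. The 18F tracer (51 μCi, specific activity 30 Ci/mmol) in 10% ethanol/saline was given iv in the tail vein under ether anesthesia. Rats were decapitated at 3 h, and organs were weighed and gamma counted. Ratio of %ID/g, n = 5.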

For the molecule `C[C@@]1(c2ccc(F)cc2)O[C@@H]2CC3C4CCC5=CC(=O)CC[C@@H]5C4CC[C@]3(C)[C@]2(C(=O)CO)O1` (some centres undefined), the Injected dose/g in [1] was determined as 0.62%; in [2] it was 0.54%; in test [3] it was 0.1%; in test [4] it was 0.39%; in test [6], 0.6%; in test [7], 1.64%. Besides, the Injected dose/g in [8] turned out to be 3.78%; in test [9], 2.66%; in test [10] it was 0.34%; in test [11] it was 0.68%. For the same molecule, the uterus/blood ratio in test [5] was found to be 14. Moreover, in test [12], the uterus/muscle ratio was 27.9.
For the molecule `CC(=O)[C@@]12O[C@](C)(c3ccc(F)cc3)O[C@@H]1CC1C3CCC4=CC(=O)CC[C@]4(C)C3CC[C@@]12C` (some centres undefined), the Injected dose/g in [1] came out at 1.76%; in [2], 1.26%; in test [3] it was 0.28%; in test [4], 0.57%; in [6], 1.3%; in test [7], 5.06%. The Injected dose/g in test [8] turned out to be 5.39%; in test [9], 3.68%; in test [10], 0.56%; in test [11] it was 1.77%. Besides, the uterus/blood ratio in test [5] turned out to be 6.59. Further, in test [12], the uterus/muscle ratio came out at 4.61.
